Published values collected from several papers.
Cell line: MDA-MB-468
Effect on: cell growth or viability

Structure (SMILES)	test	conditions	IC50 [µM]
c1ccc2c(c1)Cc1c(Cc3csc4ccccc34)ccc3cccc-2c13	MTT	–	157
O=C(CSc1nc2ccc(N=Cc3ccc(Sc4nnnn4-c4ccccc4)o3)cc2s1)N1CCOCC1	MTT	48 h	26.9
CC(C)(C)c1ccc(S(=O)(=O)NN=Cc2cn(CCN3CCOCC3)c3ccccc23)cc1	MTT	48 h	29.6
CC(=O)Nc1nc(C)c(-c2csc(Nc3ccccc3)n2)s1	MTT	48 h	12.1
CCN1CCN(Cc2ccc(Nc3ncc(F)c(-c4cc(F)c5nc(C)n(C(C)C)c5c4)n3)nc2)CC1	CCK-8	–	0.711
COc1ccc(/C=C/C(=O)c2cc(Br)ccc(=O)c2O)cc1	MTT	72 h	6.6
O=C(/C=C/c1ccccc1)c1ccccc1	resazurin	72 h	> 50
O=[N+]([O-])c1ccc(S(=O)(=O)NN=Cc2cn(CCN3CCOCC3)c3ccccc23)cc1	MTT	48 h	37.1
Cc1c2cccc(Sc3ccccc3)c2c2c3c(cccc13)[S+](c1ccccc1)C2 (centres unmarked)	MTT	–	0.71
O=S(=O)(NN=Cc1cn(CCN2CCOCC2)c2ccccc12)c1ccc(Cl)cc1	MTT	48 h	8.2
N=C(N)c1ccc(-c2ccc(-c3ccccc3)o2)cc1	MTT	–	0.66
COc1ccc(Br)cc1/C=C/C(=O)c1ccc(NC(C)=O)cc1	MTT	48 h	2.4
Oc1ccc(/C=C/c2cc(O)cc3c2C(c2cc(O)cc(O)c2)C(c2ccc(O)c(O)c2)O3)cc1 (centres unmarked)	MTT	–	18
COc1cccc2c1C(=O)c1c(O)c3c(c(O)c1C2=O)C[C@@](O)(C(=O)CO)C[C@@H]3O[C@H]1C[C@H](N)[C@H](O)[C@H](C)O1	MTT	48 h	0.08
COc1ccccc1N=Nc1c(O)ccc2ccccc12	MTT	–	21
CCc1ccc(N2NC(=O)/C(=C/c3ccc(-c4ccc(S(=O)(=O)Nc5nccs5)cc4)o3)C2=O)cc1	MTT	48 h	44
Cc1ccc(S(=O)(=O)NN=Cc2cn(CCN3CCOCC3)c3ccccc23)cc1	MTT	48 h	40.8
COc1cc(/C=C2\SC(=O)NC2=O)ccc1OCc1ccc(Cl)cc1Cl	MTT	48 h	32.5
O=S(=O)(NN=Cc1cn(CCN2CCOCC2)c2ccccc12)c1cccc2ncccc12	MTT	48 h	32.2
CN(N=O)c1ccc(C=Cc2ccnc3ccccc23)cc1	MTT	–	3.5
